Test results taken from the RNAGym collection of RNA variant scans (doi:10.1126/science.aae0568).
Variants at the floor of the assay were thinned out.

B1: tRNA (parent)
chain: GUUCCGUUGGCGUAAUGGUAACGCGUCUCCCUCCUAAGGAGAAGACUGCGGGUUCGAGUCCCGUACGGAACG

Variants of: B1
Test: yeast fitness relative to wild type (ratio to wild type); higher = fitter; tRNA-Arg(CCU), competitive growth, 37 C, YPD
Outline: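 Changes in genotype frequencies gave Darwinian fitness relative to wild type. Frequencies were read by 100-nucleotide paired-end sequencing of gene amplicons before and after pooled Saccharomyces cerevisiae strains, carrying tRNA-Arg(CCU) gene variants at the native locus, were competed in YPD at 37°C for 24 hours in six replicates. A genotype was kept only with ≥ 100 starting reads, and estimates < 0.5 were set to 0.5.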

Point of comparison: GUUCCGUCGGCGUAAUGGUAACGCGUCGCCCUCCUAAGGUGAAGACUGCGGGUUCGAGUCCCGUACGGAACG [U8C U28G A40U], yeast fitness 0.588. Against it:
- GUUCCGUCGGCGUAAUGGUAACGCGUCUCCCUCCUAAGGAGAAGACUGCGGGUUCGAGUCCCCUACGGAACG [U8C G63C] — higher, 0.778
- GUUCCGUCGGCGUAAUGGUAACGCCUCUCCCUCCUAACGAGAAGACUGUGGGUUCGUGUCCCGUAAGGAACG [U8C G25C G38C C49U A57U C66A] — lower, ≤ 0.5
- GUUCCGUGGGCGUAAUGGUAACGCGUCUCACUCCUAAGGAGAAGACUGCCGGUUCGAGUCCUGUACUGAACG [U8G C30A G50C C62U G67U] — lower, ≤ 0.5
- GUUCCGUGGGCGUAAUGGUAACGGGUCUCCCUCCUAAGGAGAAGACCGCGGGUUCGAGUCGCGUACGGAACG [U8G C24G U47C C61G] — lower, ≤ 0.5
- GUUCCGUGGGCGUAAUGGUGACGCGUCUCCCUCCUAAGGAGAAGACUGCGGGUUCGAGUCCCGUACGGAACG [U8G A20G] — lower, 0.544
- GUUCCGUCGGCGGAAUGGUAAUGCGUCUCCCUCCUAAGGAGAAGACUGUGGGUUCGAGUCCCGUUCGGAACG [U8C U13G C22U C49U A65U] — lower, ≤ 0.5
- GUUCCGUCGGCGUAAUGGUAACGCGUCUCCCUCCUAAGGACAAGACUGCGGGUUCGAGUCCCGUACGGAACG [U8C G41C] — higher, 0.88
- GUUCCGUCGGCGUAAUGGUAACGCGUCUCCCUCCUAAGGAGAAGACUGCCGGUUCGAGUCCCGUACGGAACG [U8C G50C] — higher, 0.663
- GUUCCGUCGGCGUAAUGGUAACGCGUCUCCCCCCUAAGGAGAAGACUGCGGGUUCGAGUCCCGUACGGAACG [U8C U32C] — higher, 0.81
- GUUCCGUGGGCGUAAUGGUAACGCGUAUCCCUCCUAAGGAGAAGACUGCGGGUUCGAGUCCCGUACGGAACG [U8G C27A] — lower, 0.564
- GUUCCGUGGGCGUUAUGGUAACGCGUCUCCCUCCUAAGAAGAAGACUGCGGGUUGGAGUCCCGUACGGAACG [U8G A14U G39A C55G] — lower, ≤ 0.5
- GUUCCGUGGGCGUGAUGGUAACGCAUCUCCCUCCUGAGGAGUAGACUGCGGGUUCGAGUCCCGUACGCAACG [U8G A14G G25A A36G A42U G68C] — lower, ≤ 0.5
- GUUCCGUGGGUGUAAUGGUAACGCGUCUCCCUCCUAAGGAGAAGACUACGGGUUCGAGUCCCGUACGGUACG [U8G C11U G48A A69U] — lower, ≤ 0.5
- GUUCCGUCGGCCUAAUGGUAACGCGUCUCCCUCCUAAGGAGAAGACUGCGGGUUCGAGUCCCGUACGGACCG [U8C G12C A70C] — higher, 0.686
- GUUCCGUGGGCGUACUGGUAACGCGUCACCCUCCUAAGGAGAAGACUGCGGGUUCGAGUCCCGUACGGAACG [U8G A15C U28A] — lower, ≤ 0.5
- GUUCCGUCGCCGUAAUGGUAACCCGUCUGCCUCCUAAGGAGAAGACUGCGAGUUCGAGUCCCGUACGGAACG [U8C G10C G23C C29G G51A] — higher, 0.72
- GUUCCGUCGGCGUAAUGGUAACGCGUCUCCCUCCUAAGGAGAAGACAGCGGGUUCGAGUCCCGUACGGAACG [U8C U47A] — higher, 0.937
- GUUCCGUGGGCGUAAUGGUAACGCGUCUCCCUCCUAAGGAGAAGACUGGGGGCUCGAGUACCGUACGGAACG [U8G C49G U53C C60A] — lower, ≤ 0.5
- GUUCCGUCGGCCUAAUGGUAACGCGUCUCCCUCCUAAGGAGAAGACUGCGGGUUCGAGUCCCGUACGGAACG [U8C G12C] — higher, 0.853
- GUUCCGUGGGCGUAAUGGUAACGCGUCUCUCUCCUAAGGAGAAGGCUGCGGGUUCGAGUACCGUAUGGAACG [U8G C30U A45G C60A C66U] — lower, ≤ 0.5
- GUUCCGUGGGCGUUAUGGUAACGCGUCUCCCUCCUAAGGAGAAGACUGCAGGUUCGUGUCCCGUACGGAGCG [U8G A14U G50A A57U A70G] — lower, ≤ 0.5
- GUUCCGUCGGCGUAAUGGUAACGCGUCUCCCUCCUAAGGAGAAGACUGCAGGUUCGAGUCCCGUACGGAUCG [U8C G50A A70U] — higher, 0.736
- GUUCCGUGGGCGUAAUGGUAACGCGUCUGCCUCCUAAGGUGAAGACUGCGGGUUCGAGUCUCGUACGGCACG [U8G C29G A40U C61U A69C] — higher, 0.648
- GUUCCGUCGGCGUAAUGGUAACGCGUCUCCCUCCUAAGGAGAAGACCGCGGGUUCGAGACCCGUACGGAGCG [U8C U47C U59A A70G] — lower, ≤ 0.5
- GUUCCGUCGGCAUAAUGGUAACGCGUCUCCCUCCUAAGGAGAAGACUCCGGGUUCGAGUCCCGUACGGAACG [U8C G12A G48C] — higher, 0.675
- GUUCCGUGGGCGUAAUGGUAACGCGUCUCCCUCCUAAGGAGAAGACUGUGGGUUCGAGUCCCGUACGGAACG [U8G C49U] — higher, 0.668
- GUUCCGUGGGCGUAAUGGUAACGCGUCUCUGUCCUAAGGAGAAGACUGCGGGUUCGAGUCCCGUAGGGAACG [U8G C30U C31G C66G] — lower, ≤ 0.5
- GUUCCGUCGGCGUAACGGUCACGGGUCUCCCUCCUAAGGAGAAGACUGCGGGUUAGAGUCCCGUACGGAACG [U8C U16C A20C C24G C55A] — higher, 0.729
- GUUCCGUGGGCGUAAUGGUUACGCGUCUCCCUCCUAAGGAGAACACUGCGGGUUCGAGUCCCGUACGGAACG [U8G A20U G44C] — lower, 0.558
- GUUCCGUCGGCAUAAUGGUAACGCGUCUCCCUCCUAAGGAGAAGACUGCGGGUUCGAGUCCCGUGCGGAACG [U8C G12A A65G] — higher, 0.615
- GUUCCGUCGGCGUAAUGAUAACCCGUCUCCGUCCUAACGAAAAGACUGCGGGUUCGAGUCCCGUACGGAACG [U8C G18A G23C C31G G38C G41A] — higher, 0.635
- GUUCCGUGGGCGUAAUGGUAUCGCGUCUCCCUCCUAAGGAGAAGACUGCGGGUUCGAGUCCCGUACGCAACG [U8G A21U G68C] — lower, ≤ 0.5
- GUUCCGUCGGCCUAAUGGUAACGCGUCUCCCUCCUAAGGAGAAGACUGCGGGUUCGAGUCCUGUACGGAACG [U8C G12C C62U] — lower, 0.587
- GUUCCGUCGGCGUAAUCGUAACGCGCCUCCCUCAUAAGGAGAAGCCUACGGGUUCGAGUCCCGUACGGAACG [U8C G17C U26C C34A A45C G48A] — lower, ≤ 0.5
- GUUCCGUGGGCGUAAUGGUAACGCGUCUCCCUCCUAAGGAGAAGACUGGGGGCUCGAGUACCGUACGGUACG [U8G C49G U53C C60A A69U] — lower, ≤ 0.5
- GUUCCGUCGGCGUAAUAGUAACGCGUCUCCCUCCUAAGGAGAAGAAUGCGGGUUCGAGUCCCGUGCGGAACG [U8C G17A C46A A65G] — lower, ≤ 0.5
